Data from ChEMBL document CHEMBL3997810, “A Novel Potent Anticancer Compound Optimized from a Natural Oridonin Scaffold Induces Apoptosis and Cell Cycle Arrest through the Mitochondrial Pathway” (J Med Chem, 2017).
Calls of active or inactive are those of the source. No cut-off for these calls is given here.

Legend:
[1] = test system: MCF7; experiment: Induction of apoptosis in human MCF7 cells assessed as late apoptotic cells at 0.5 uM after 24 hrs by Annexin-V FITC/propidium iodide staining based flow cytometry (reference value: 0.255%); type: functional
[2] = test system: MCF7; experiment: Cytotoxicity against human MCF7 cells at 10 to 50 uM after 24 hrs by LDH assay; type: functional, cell-based
Summary of the method: (§1)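 Membrane integrity assay on MCF-7 and Bel-7402 cells seeded at ~5 × 10^3 per well for 24 h, then given compounds at 10, 20 or 50 μM. Culture medium collected and assayed with CytoTox-ONE LDH reagent for 10 min, followed by stop solution. Fluorescence read at Ex 560/Em 590 nm. Expressed as percentage of unstimulated cells.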

[3] = test system: Bel-7402; experiment: Cell cycle arrest in human Bel7402 cells assessed as accumulation at S phase at 1 uM after 48 hrs by propidium iodide staining based flow cytometry (reference value: 8.78%); type: functional
[4] = test system: MCF7; experiment: Cell cycle arrest in human MCF7 cells assessed as accumulation at S phase at 1 uM after 48 hrs by propidium iodide staining based flow cytometry (reference value: 37.18%); type: functional
Summary of the method: (§2)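 MCF-7 cells, 5 × 10^4 per well, seeded overnight, then exposed to 0.125–1 μM compound, or DMSO, for 48 h. Ethanol-fixed (70%, −20 °C, 12 h) and stained with PI/RNase at 37 °C for 30 min. Phase distribution determined by flow cytometry.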

[5] = test system: MCF7; experiment: Cell cycle arrest in human MCF7 cells assessed as accumulation at G2/M phase at 0.25 uM after 48 hrs by propidium iodide staining based flow cytometry (reference value: 13.05%); type: functional; summary of the method: as §2
[6] = test system: MCF7; experiment: Induction of apoptosis in human MCF7 cells assessed as live cells at 0.25 uM after 24 hrs by Annexin-V FITC/propidium iodide staining based flow cytometry (reference value: 97%); type: functional
[7] = test system: Mus musculus; experiment: Nephrotoxicity in Balb/c nude mouse xenografted with human MCF7 cells assessed as morphological changes in kidney at 20 mg/kg/day, iv for 4 weeks by hematoxylin and eosin staining based microscopic method; type: toxicity, organism-based; settings: in vivo, 672 h
Summary of the method: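 Male BALB/c nude mice aged six weeks received 1 × 10^6 MCF-7 cells subcutaneously in the right flank. After 7 d they were randomized and dosed 20 mg/kg iv once daily in 10% DMF/2% poloxamer/88% saline; saline control. Heart, liver, spleen, lung and kidney were fixed in 4% paraformaldehyde, paraffin-embedded, sectioned at 5 μm, H&E stained and examined microscopically.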

[8] = test system: MCF7; experiment: Cell cycle arrest in human MCF7 cells assessed as accumulation at S phase at 0.5 uM after 48 hrs by propidium iodide staining based flow cytometry (reference value: 37.18%); type: functional; summary of the method: as §2
[9] = test system: MCF7; experiment: Induction of apoptosis in human MCF7 cells assessed as chromatin condensation at 0.125 to 1 uM after 36 hrs by Hoechst 33342 staining based fluorescence microscopic method; type: functional, cell-based
[10] = test system: MCF7; experiment: Induction of apoptosis in human MCF7 cells assessed as late apoptotic cells at 0.25 uM after 24 hrs by Annexin-V FITC/propidium iodide staining based flow cytometry (reference value: 0.255%); type: functional
[11] = test system: MCF7; experiment: Induction of apoptosis in human MCF7 cells assessed as increase in Bax protein expression at 0.5 to 1 uM after 48 hrs by Western blot method; type: functional, cell-based
Summary of the method: (§3)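 MCF-7 cells were treated at 0, 0.125, 0.25, 0.5 or 1 μM for 48 h, washed in ice-cold PBS and lysed on ice for 20 min. Lysates were spun at 13,000 g, 4 °C. 20 μg protein was run on SDS-PAGE and blotted to PVDF, probed overnight at 4 °C with primary antibodies, then with fluorescent secondary antibodies. Band density was expressed relative to β-actin; three independent experiments.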

[12] = Permeability from basolateral to apical side in human Caco2 cells at 100 uM after 5 mins by HPLC method; type: ADME, cell-based; settings: caco-2, 5 min
[13] = test system: MCF7; experiment: Induction of apoptosis in human MCF7 cells assessed as live cells at 0.5 uM after 24 hrs by Annexin-V FITC/propidium iodide staining based flow cytometry (reference value: 97%); type: functional
[14] = test system: MCF7; experiment: Induction of apoptosis in human MCF7 cells assessed as early apoptotic cells at 0.25 uM after 24 hrs by Annexin-V FITC/propidium iodide staining based flow cytometry (reference value: 2.65%); type: functional
[15] = test system: Bel-7402; experiment: Cell cycle arrest in human Bel7402 cells assessed as accumulation at S phase at 0.5 uM after 48 hrs by propidium iodide staining based flow cytometry (reference value: 8.78%); type: functional
[16] = Antiproliferative activity against human KB/CP4 cells after 48 hrs by MTT assay; type: functional, cell-based; settings: KB/CP4, 48 h
Summary of the method: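 Colorimetric MTT assay. KB-3-1, NCI-H460 and Bel-7404 cells were seeded at 4000 cells/well; resistant KB/CP4, NCI-H460/MX20 and Bel-7404/CP20 were seeded at 7000 cells/well. Cells were pre-incubated 24 h at 37 °C, 5% CO2, then exposed to a compound concentration series for 48 h with DMSO ≤0.25%. Absorbance read at 570 nm. Quadruplicate wells, three repeats; means ± SD.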

[17] = target: T1, M-phase inducer phosphatase 3 (Homo sapiens) (UniProt P30307); experiment: Induction of cdc25c phosphorylation in human MCF7 cells after 48 hrs by Western blot method; type: cell-based; summary of the method: as §3
T1 sequence (whole entry): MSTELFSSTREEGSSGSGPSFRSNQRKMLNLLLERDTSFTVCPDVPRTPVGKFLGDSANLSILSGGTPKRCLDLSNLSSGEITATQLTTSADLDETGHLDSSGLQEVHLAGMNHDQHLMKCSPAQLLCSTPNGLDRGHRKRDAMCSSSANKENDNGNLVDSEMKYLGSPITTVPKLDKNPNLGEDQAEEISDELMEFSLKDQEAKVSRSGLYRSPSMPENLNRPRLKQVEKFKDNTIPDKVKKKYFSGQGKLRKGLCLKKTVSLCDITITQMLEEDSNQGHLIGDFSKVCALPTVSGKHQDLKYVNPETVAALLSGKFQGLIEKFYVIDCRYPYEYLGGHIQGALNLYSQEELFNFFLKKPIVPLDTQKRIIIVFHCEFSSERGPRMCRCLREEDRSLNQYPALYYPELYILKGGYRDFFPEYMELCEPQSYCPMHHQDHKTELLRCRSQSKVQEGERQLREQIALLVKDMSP

[18] = test system: MCF7; experiment: Induction of apoptosis in human MCF7 cells assessed as late apoptotic cells at 1 uM after 24 hrs by Annexin-V FITC/propidium iodide staining based flow cytometry (reference value: 0.255%); type: functional
[19] = test system: Bel-7402; experiment: Cell cycle arrest in human Bel7402 cells assessed as accumulation at G1 phase at 0.5 uM after 48 hrs by propidium iodide staining based flow cytometry (reference value: 34.61%); type: functional
[20] = test system: Bel-7402; experiment: Cytotoxicity against human Bel7402 cells at 10 to 50 uM after 24 hrs by LDH assay; type: functional, cell-based; summary of the method: as §1
[21] = test system: MCF7; experiment: Induction of mitochondrial membrane potential depolarization in human MCF7 cells after 36 hrs by JC1 staining based fluorescence microscopic method; type: functional, cell-based
Summary of the method: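 MCF-7 cells were treated with 0, 0.25, 0.5 or 1 μM for 36 h and loaded with 10 μg/mL JC-1 for 30 min at 37 °C, then washed in PBS. Monomers were read at ex 490/em 535 nm and aggregates at ex 525/em 600 nm, by plate reader or fluorescence microscopy. The red/green ratio came from 10,000 cells per group, in triplicate, mean ± SD.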

permeability [12]: Permeable
Activity [17]: Dose-dependent effect
SMILES: C=C1C(=O)[C@]23[C@H](OC(=O)/C=C/c4ccccc4)[C@H]1CC[C@H]2[C@]12C=CCC(C)(C)[C@H]1[C@H](O)[C@]3(O)OC2
Activity [1]: 30.2%
Activity [2]: inactive
Activity [3]: 8.51%
Activity [4]: 30.01%
Activity [5]: 16.73%
Activity [6]: 69.7%
Activity [7]: Non-Toxic
Activity [8]: 31.9%
Activity [9]: Active
Activity [10]: 19.6%
Activity [11]: Active
Activity [13]: 54.3%
Activity [14]: 8.29%
Activity [15]: 7.61%
IC50 [16]: 1560 nM
Activity [18]: 45.2%
Activity [19]: 34.56%
Activity [20]: inactive
Activity [21]: Dose-dependent effect
